Results on four compounds are retold here after ChEMBL document CHEMBL1126183, “Synthesis and biological studies of unsaturated acyclonucleoside analogues of S-adenosyl-L-homocysteine hydrolase inhibitors” (J Med Chem, 1992).

In one series the test system is MOLT-4. Briefly: In vitro inhibition of Leukemia Molt-4 cell line. It is filed as functional, Homo sapiens. In outline: (§1)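 NCI 60-cell-line human tumor screen. Cells were grown 24 h after plating, then exposed 48 h to compound at 10⁻⁴, 10⁻⁵, 10⁻⁶, 10⁻⁷ and 10⁻⁸ M. Growth effect (percent inhibition or kill) was read spectrophotometrically by sulforhodamine B protein staining.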

A further series concerns LOX IMVI. The series can be described thus: In vitro inhibition of melanoma […] cell line. It is filed as functional, Homo sapiens. In outline: as §1
The subject of series [1] is K562. Briefly: In vitro inhibition of leukemia K-562 cell line. It is filed as functional, Homo sapiens. The method, boiled down:
as §1

For the next series, the system named is SR. Briefly: In vitro inhibition of leukemia SR cell line. It is filed as functional, Homo sapiens. The method, boiled down: as §1
Another series has as its system DMS-114. Briefly: In vitro inhibition of lung DMS 114 cell line. It is filed as functional, Homo sapiens. In outline:
as §1

For series [2], the system named is K562. Briefly: In vitro inhibition of leukemia K-562 cell line. It is filed as functional, Homo sapiens. In outline:
as §1

Series [3] concerns NCI-H522. Briefly: In vitro inhibition lung […] cell line. The series is classed as functional, Homo sapiens. In outline: as §1
Series [4] concerns CCRF-CEM. The series can be described thus: In vitro inhibition leukemia CCRF-CEM cell line. It is filed as functional, Homo sapiens. The method, boiled down:
as §1

The subject of series [5] is CCRF-CEM. The series can be described thus: In vitro inhibition leukemia CCRF-CEM cell line growth. The series is classed as functional, Homo sapiens. The method, boiled down:
as §1

For series [6], the system named is LXFL 529. The series can be described thus: In vitro inhibition lung LXFL529 cell line growth. The series is classed as functional, Homo sapiens. The method, boiled down: as §1
Series [7] concerns SNB-75. The series can be described thus: In vitro inhibition CNS SNB-75 cell line. It is filed as functional, Homo sapiens. In outline:
as §1

Series [8] has as its system UO-31. Briefly: In vitro inhibition renal UO-31 cell line. It is filed as functional, Homo sapiens. The method, boiled down: as §1
The test system of series [9] is NCI-H522. Briefly: In vitro inhibition lung […] cell line growth. It is filed as functional, Homo sapiens. The method, boiled down: as §1
Series [10] relates to LXFL 529. The series can be described thus: In vitro inhibition lung LXFL529 cell line. The series is classed as functional, Homo sapiens. The method, boiled down:
as §1

In series [11] the test system is UO-31. The series can be described thus: In vitro inhibition renal UO-31 cell line growth. The series is classed as functional, Homo sapiens. In outline:
as §1

Series [12] relates to SNB-75. Briefly: In vitro inhibition CNS SNB-75 cell line growth. It is filed as functional, Homo sapiens. The method, boiled down:
as §1

Series [13] deals with Mus musculus. Briefly: Mean biodistribution and elimination data in lung was reported 24 hr after administering compound intravenously in tumor-bearing female BALB-C mice. The series is classed as ADME, organism-based. The conditions noted are these: in vivo, iv. In outline:
(§2)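 Female Balb-C mice bearing Line-1 spontaneous lung carcinoma were used 1 week after inoculation of 10⁶ cells. The iodine-125-labeled compound was given in normal saline, filter-sterilized, by lateral tail vein injection under ether anesthesia. At set times the mice were killed and the organs excised, rinsed, blotted and weighed. Activity was gamma-counted and reported as percent injected dose/gram tissue; thyroid was reported as percent injected dose/tissue.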

Series [14] has as its system Mus musculus. The series can be described thus: Mean biodistribution and elimination data in liver was reported 4 hr after administering compound intravenously in tumor-bearing female BALB-C mice. The series is classed as ADME, organism-based. The conditions noted are these: in vivo, iv. In outline:
as §2

Series [15] deals with Mus musculus. The series can be described thus: Mean biodistribution and elimination data in kidney was reported 4 hr after administering compound intravenously in tumor-bearing female BALB-C mice. It is filed as ADME, organism-based. The conditions noted are these: in vivo, iv. In outline: as §2
Series [16] deals with Mus musculus. Briefly: Mean biodistribution and elimination data in tumor was reported 1 hr after administering compound intravenously in tumor-bearing female BALB-C mice. The conditions noted are these: in vivo, iv. It is filed as ADME, organism-based. The method, boiled down:
as §2

Series [17] concerns Mus musculus. The series can be described thus: Mean biodistribution and elimination data in thyroid was reported 4 hr after administering compound intravenously in tumor-bearing female BALB-C mice. It is filed as ADME, organism-based, Thyroid gland. The conditions noted are these: in vivo, iv. The method, boiled down:
as §2

Series [18] concerns Mus musculus. The series can be described thus: Mean biodistribution and elimination data in kidney was reported 1 hr after administering compound intravenously in tumor-bearing female BALB-C mice. It is filed as ADME, organism-based. The conditions noted are these: in vivo, iv. In outline: as §2
The test system of series [19] is Mus musculus. The series can be described thus: Mean biodistribution and elimination data in urine was reported 24 h after administering compound intravenously in tumor-bearing female BALB-C mice. It is filed as ADME, organism-based. The conditions noted are these: in vivo, iv. The method, boiled down:
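Tumor-bearing female Balb-C mice (Line-1 lung carcinoma) received the ¹²⁵I-labeled compound in normal saline by tail vein injection under ether anesthesia. Urine radioactivity was gamma-counted and expressed as percent injected dose per total sample. Urine was also analyzed by TLC (solvent E) using UV and radioscanning.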

Series [20] concerns HOP-18. Briefly: In vitro inhibition lung HOP-18 cell line. It is filed as functional, Homo sapiens. The method, boiled down: as §1
The test system of series [21] is Mus musculus. Briefly: Mean biodistribution and elimination data in blood was reported 24 hr after administering compound intravenously in tumor-bearing female BALB-C mice. The series is classed as ADME, organism-based. The conditions noted are these: in vivo, iv. In outline: as §2
The subject of series [22] is Mus musculus. The series can be described thus: Mean biodistribution and elimination data in lung was reported 4 hr after administering compound intravenously in tumor-bearing female BALB-C mice. It is filed as ADME, organism-based. The conditions noted are these: in vivo, iv. The method, boiled down: as §2
The subject of series [23] is Mus musculus. The series can be described thus: Mean biodistribution and elimination data in blood was reported 4 hr after administering compound intravenously in tumor-bearing female BALB-C mice. The conditions noted are these: in vivo, iv. The series is classed as ADME, organism-based. In outline:
as §2

For series [24], the system named is Mus musculus. The series can be described thus: Mean biodistribution and elimination data in tumor was reported 4 hr after administering compound intravenously in tumor-bearing female BALB-C mice. The series is classed as ADME, organism-based. The conditions noted are these: in vivo, iv. In outline:
as §2

For series [25], the system named is Mus musculus. The series can be described thus: Mean biodistribution and elimination data in thyroid was reported 24 hr after administering compound intravenously in tumor-bearing female BALB-C mice. It is filed as ADME, organism-based, Thyroid gland. The conditions noted are these: in vivo, iv. In outline:
as §2

The test system of series [26] is Mus musculus. Briefly: Mean biodistribution and elimination data in thyroid was reported 1 hr after administering compound intravenously in tumor-bearing female BALB-C mice. The series is classed as ADME, organism-based, Thyroid gland. The conditions noted are these: in vivo, iv. In outline: as §2
Series [27] relates to Mus musculus. The series can be described thus: Mean biodistribution and elimination data in liver was reported 24 h after administering compound intravenously in tumor-bearing female BALB-C mice. The series is classed as ADME, organism-based. The conditions noted are these: in vivo, iv. In outline: as §2
Series [28] has as its system HOP-18. Briefly: In vitro inhibition lung HOP-18 cell line growth. It is filed as functional, Homo sapiens. In outline: as §1
The test system of series [29] is Mus musculus. The series can be described thus: Mean biodistribution and elimination data in kidney was reported 24 hr after administering compound intravenously in tumor-bearing female BALB-C mice. It is filed as ADME, organism-based. The conditions noted are these: in vivo, iv. In outline: as §2
The test system of series [30] is Mus musculus. The series can be described thus: Mean biodistribution and elimination data in tumoe was reported 24 h after administering compound intravenously in tumor-bearing female BALB-C mice. The conditions noted are these: in vivo, iv. It is filed as ADME, organism-based. The method, boiled down: as §2
The test system of series [31] is Mus musculus. Briefly: Mean biodistribution and elimination data in liver was reported 1 hr after administering compound intravenously in tumor-bearing female BALB-C mice. The series is classed as ADME, organism-based. The conditions noted are these: in vivo, iv. The method, boiled down:
as §2

Series [32] has as its system Mus musculus. The series can be described thus: Mean biodistribution and elimination data in blood was reported 1 h after administering compound intravenously in tumor-bearing female BALB-C mice. The series is classed as ADME, organism-based. The conditions noted are these: in vivo, iv. In outline:
as §2

Series [33] concerns Mus musculus. Briefly: Mean biodistribution and elimination data in lung was reported 1 hr after administering compound intravenously in tumor-bearing female BALB-C mice. It is filed as ADME, organism-based. The conditions noted are these: in vivo, iv. The method, boiled down: as §2

For `C#CCOCn1cnc2c(Cl)ncnc21`, the Cell growth with MOLT-4 is recorded as 40.7%; in the series with LOX IMVI, 33.5%; in the series on K562 [1], 34.8%; in the series on SR, 38.4%; in the series with DMS-114 it was 21%. Besides, the Inhibition (as a rule, the relative decrease from the control value, in per cent) in the series with MOLT-4 stood at 59.3%; in the series with LOX IMVI, 66.5%; with SR, 61.6%; in the series on DMS-114 it was 79%; in the series on K562 [2], 65.2%.
Regarding `C#CCOCn1cnc2c(Sc3c([N+](=O)[O-])ncn3C)ncnc21`, the Cell growth in the series on NCI-H522 [3] is 32%; with CCRF-CEM [4] it was 50%; in the series with SNB-75 [7], -14%; in the series on UO-31 [8], 48%; with LXFL 529 [10] it was 37%. For the same compound, the Inhibition in the series with CCRF-CEM [5] was 50%; in the series with LXFL 529 [6] it was 63%; with NCI-H522 [9], 68%; in the series with UO-31 [11] it was 52%.
`C#CCOCn1cnc2c(S)ncnc21`: in the series with SNB-75 [7], the Cell growth came out at 0%. This compound also registered an Inhibition with SNB-75 [12] of 100%.
With `Nc1ncnc2c1ncn2COC/C=C/I`, the ID/g with Mus musculus [13] is 0.35%; in the series with Mus musculus [14] it was 1.34%; in the series on Mus musculus [15] it was 1%; in the series on Mus musculus [16], 1.5%; in the series with Mus musculus [18], 3.68%; in the series with Mus musculus [21], 0.34%. For the same compound, the ID/g in the series with Mus musculus [22] is reported as 1.3%; with Mus musculus [23], 1.33%; with Mus musculus [24], 0.6%; in the series with Mus musculus [27], 0.33%; in the series on Mus musculus [29], 0.2%; in the series with Mus musculus [30], 0.06%. Besides, the ID/g in the series with Mus musculus [31] amounted to 3.4%; in the series on Mus musculus [32], 3.15%; with Mus musculus [33] it was 3.41%. Also, the Cell growth in the series on CCRF-CEM [4] is reported as 47.4%; in the series with SNB-75 [7] it was 25.2%; in the series with HOP-18 [20], 21.2%. The results for the Inhibition with CCRF-CEM [5], in the series on SNB-75 [12] and in the series with HOP-18 [28] were 52.6%, 74.8% and 78.8%, respectively. Also, the ID/thyroid came to 3.61% in the series with Mus musculus [17], 3.49% with Mus musculus [25] and 1.29% with Mus musculus [26]. In the series with Mus musculus [19], the ID/animal is on record as 94.36%.
